Data taken from ChEMBL document CHEMBL1165861, “Synthesis and biological evaluation of some pyrazolylpyrazolines as anti-inflammatory-antimicrobial agents” (2010).
Converted amounts (≈) assume the structure as drawn.

What was measured:
Rattus norvegicus [1] = assay: Antiinflammatory activity in Wistar albino rat assessed as inhibition of carrageenan-induced paw edema at 50 mg/kg, po administered 30 mins before carrageenan challenge measured after 30 mins relative to control; type: functional
Method in brief: (§1)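 Male Wistar albino rats (200–250 g) in groups of six, food withdrawn 12 h before and during the test. Compounds were dosed orally at 50 mg/kg; controls received tween 80 (95:5). After 30 min, 0.1 mL of 1% w/v carrageenan in saline was injected subplantar into the left hind paw. Plethysmometer volumes were taken initially and at 30–120 min. AI% is relative to control, mean ± SEM, ANOVA.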

Rattus norvegicus [2] = assay: Antiinflammatory activity in Wistar albino rat assessed as inhibition of carrageenan-induced paw edema at 50 mg/kg, po administered 30 mins before carrageenan challenge measured after 60 mins relative to control; type: functional; method in brief: as §1
Rattus norvegicus [3] = assay: Antiinflammatory activity in Wistar albino rat assessed as inhibition of carrageenan-induced paw edema at 50 mg/kg, po administered 30 mins before carrageenan challenge measured after 90 mins relative to control; type: functional; method in brief: as §1
Rattus norvegicus [4] = assay: Antiinflammatory activity in Wistar albino rat assessed as inhibition of carrageenan-induced paw edema at 50 mg/kg, po administered 30 mins before carrageenan challenge measured after 120 mins relative to control; type: functional; method in brief: as §1
Staphylococcus aureus [5] = assay: Antimicrobial activity against Staphylococcus aureus MTCC 3160 at 4 mg/ml after 24 hrs by agar diffusion method; type: functional; conditions: MTCC 3160, 24 h, read-out: DIZ
Method in brief: (§2)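 Agar well diffusion: seeded agar plates swabbed with inoculum and left 15 min for adsorption, then 8 mm wells bored and loaded. Incubation 37 °C for 24 h. Inhibition zone diameter measured in mm with a zone reader. DMSO medium served as negative control and ciprofloxacin as positive control. Triplicates.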

Bacillus subtilis [6] = assay: Antimicrobial activity against Bacillus subtilis MTCC 121 at 4 mg/ml after 24 hrs by agar diffusion method; type: functional; conditions: MTCC 121, 24 h, read-out: DIZ; method in brief: as §2
Pseudomonas aeruginosa [7] = assay: Antimicrobial activity against Pseudomonas aeruginosa MTCC 741 at 4 mg/ml after 24 hrs by agar diffusion method; type: functional; conditions: MTCC 741, 24 h, read-out: DIZ; method in brief: as §2
Escherichia coli [8] = assay: Antimicrobial activity against Escherichia coli MTCC 51 at 4 mg/ml after 24 hrs by agar diffusion method; type: functional; conditions: MTCC 51, 24 h, read-out: DIZ; method in brief: as §2
Staphylococcus aureus [9] = assay: Antimicrobial activity against Staphylococcus aureus MTCC 3160 after 24 hrs by broth microdilution assay; type: functional; conditions: MTCC 3160, 24 h
Method in brief: (§3)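 MIC was determined by microplate dilution (microdilution) in Müller–Hinton broth, with ciprofloxacin as the reference drug.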

Bacillus subtilis [10] = assay: Antimicrobial activity against Bacillus subtilis MTCC 121 after 24 hrs by broth microdilution assay; type: functional; conditions: MTCC 121, 24 h; method in brief: as §3
Pseudomonas aeruginosa [11] = assay: Antimicrobial activity against Pseudomonas aeruginosa MTCC 741 after 24 hrs by broth microdilution assay; type: functional; conditions: MTCC 741, 24 h; method in brief: as §3
Escherichia coli [12] = assay: Antimicrobial activity against Escherichia coli MTCC 51 after 24 hrs by broth microdilution assay; type: functional; conditions: MTCC 51, 24 h; method in brief: as §3
Rattus norvegicus [13] = species on record: Rattus norvegicus; assay: animal or person; conditions: Wistar albino, po, read-out: INH
Rattus norvegicus [14] = species on record: Rattus norvegicus; assay: animal or person; conditions: Wistar albino, po, read-out: INH; remark: listed apart in the source
Rattus norvegicus [15] = species on record: Rattus norvegicus; assay: animal or person; conditions: Wistar albino, po, read-out: INH; remark: listed apart in the source
Rattus norvegicus [16] = species on record: Rattus norvegicus; assay: animal or person; conditions: Wistar albino, po, read-out: INH; remark: listed apart in the source

Compound | MIC (Staphylococcus aureus [9]) | MIC (Bacillus subtilis [10]) | MIC (Pseudomonas aeruginosa [11]) | MIC (Escherichia coli [12]) | inhibition in vivo at 50 mg/kg (Rattus norvegicus [1]) | inhibition in vivo at 50 mg/kg (Rattus norvegicus [2]) | inhibition in vivo at 50 mg/kg (Rattus norvegicus [3]) | inhibition in vivo at 50 mg/kg (Rattus norvegicus [4]) | zone of inhibition at 4000 µg/mL (Staphylococcus aureus [5]) | zone of inhibition at 4000 µg/mL (Bacillus subtilis [6]) | zone of inhibition at 4000 µg/mL (Pseudomonas aeruginosa [7]) | zone of inhibition at 4000 µg/mL (Escherichia coli [8]) | inhibition in vivo at 4 mg/kg (Rattus norvegicus [13]) | inhibition in vivo at 4 mg/kg (Rattus norvegicus [14]) | inhibition in vivo at 4 mg/kg (Rattus norvegicus [15]) | inhibition in vivo at 4 mg/kg (Rattus norvegicus [16])
Cc1ccc(C2=NN(c3ccc(S(N)(=O)=O)cc3)C(c3cn(-c4ccccc4)nc3-c3ccc(C)cc3)C2)cc1 (stereo not drawn) | 32 µg/mL (≈ 58.4 µM) | 64 µg/mL (≈ 117 µM) | 128 µg/mL (≈ 234 µM) | 64 µg/mL (≈ 117 µM) | 18% | 19% | 16% | 9% | 16.7 mm | 10.7 mm | 9.33 mm | 10.7 mm | – | – | – | –
NS(=O)(=O)c1ccc(N2N=C(c3ccc(F)cc3)CC2c2cn(-c3ccccc3)nc2-c2ccc(Br)cc2)cc1 (stereo not drawn) | 64 µg/mL (≈ 104 µM) | 64 µg/mL (≈ 104 µM) | 128 µg/mL (≈ 208 µM) | 128 µg/mL (≈ 208 µM) | 13% | 26% | 17% | 15% | 10 mm | 11 mm | 9.33 mm | 9.33 mm | – | – | – | –
Cc1ccc(C2=NN(c3ccc(S(N)(=O)=O)cc3)C(c3cn(-c4ccccc4)nc3-c3ccccc3)C2)cc1 (stereo not drawn) | 32 µg/mL (≈ 60 µM) | 32 µg/mL (≈ 60 µM) | 64 µg/mL (≈ 120 µM) | 64 µg/mL (≈ 120 µM) | 5% | 17% | 27% | 26% | 16.3 mm | 17 mm | 11.7 mm | 11.7 mm | – | – | – | –
NS(=O)(=O)c1ccc(N2N=C(c3ccccc3)CC2c2cn(-c3ccccc3)nc2-c2ccccc2)cc1 (stereo not drawn) | 32 µg/mL (≈ 61.6 µM) | 32 µg/mL (≈ 61.6 µM) | 64 µg/mL (≈ 123 µM) | 64 µg/mL (≈ 123 µM) | 5% | 4% | 10% | 1% | 17.7 mm | 18.7 mm | 10.7 mm | 11.7 mm | – | – | – | –
Cc1ccc(-c2nn(-c3ccccc3)cc2C2CC(c3ccccc3)=NN2c2ccc(S(N)(=O)=O)cc2)cc1 (stereo not drawn) | 32 µg/mL (≈ 60 µM) | 64 µg/mL (≈ 120 µM) | 128 µg/mL (≈ 240 µM) | 64 µg/mL (≈ 120 µM) | 18% | 14% | 22% | 16% | 16 mm | 11 mm | 9.33 mm | 11.7 mm | – | – | – | –
O=C(O)c1cn(C2CC2)c2cc(N3CCNCC3)c(F)cc2c1=O [CIPROFLOXACIN] | 2 µg/mL (≈ 6.04 µM) | 2 µg/mL (≈ 6.04 µM) | 4 µg/mL (≈ 12.1 µM) | – | – | – | – | – | 32.6 mm | 29.2 mm | 28 mm | 28.6 mm | – | – | – | –
CS(=O)(=O)Nc1ccc([N+](=O)[O-])cc1Oc1ccccc1 [NIMESULIDE] | – | – | – | – | – | – | – | – | – | – | – | – | 37% | 43% | 45% | 36%

Second part, led by results:

MIC (Staphylococcus aureus [9]) | MIC (Bacillus subtilis [10]) | MIC (Pseudomonas aeruginosa [11]) | MIC (Escherichia coli [12]) | Compound | inhibition in vivo at 50 mg/kg (Rattus norvegicus [1]) | inhibition in vivo at 50 mg/kg (Rattus norvegicus [2]) | inhibition in vivo at 50 mg/kg (Rattus norvegicus [3]) | inhibition in vivo at 50 mg/kg (Rattus norvegicus [4]) | zone of inhibition at 4000 µg/mL (Staphylococcus aureus [5]) | zone of inhibition at 4000 µg/mL (Bacillus subtilis [6]) | zone of inhibition at 4000 µg/mL (Pseudomonas aeruginosa [7]) | zone of inhibition at 4000 µg/mL (Escherichia coli [8]) | inhibition in vivo at 4 mg/kg (Rattus norvegicus [13]) | inhibition in vivo at 4 mg/kg (Rattus norvegicus [14]) | inhibition in vivo at 4 mg/kg (Rattus norvegicus [15]) | inhibition in vivo at 4 mg/kg (Rattus norvegicus [16])
32 µg/mL (≈ 53.5 µM) | 64 µg/mL (≈ 107 µM) | 128 µg/mL (≈ 214 µM) | 64 µg/mL (≈ 107 µM) | NS(=O)(=O)c1ccc(N2N=C(c3ccc(Br)cc3)CC2c2cn(-c3ccccc3)nc2-c2ccccc2)cc1 (stereo not drawn) | 7% | 23% | 22% | 23% | 17 mm | 11.3 mm | 9.66 mm | 11.7 mm | – | – | – | –
32 µg/mL (≈ 58 µM) | 32 µg/mL (≈ 58 µM) | 64 µg/mL (≈ 116 µM) | 64 µg/mL (≈ 116 µM) | Cc1ccc(-c2nn(-c3ccccc3)cc2C2CC(c3ccc(F)cc3)=NN2c2ccc(S(N)(=O)=O)cc2)cc1 (stereo not drawn) | 30% | 43% | 34% | 32% | 16.7 mm | 16.3 mm | 11 mm | 11.7 mm | – | – | – | –
16 µg/mL (≈ 28.8 µM) | 16 µg/mL (≈ 28.8 µM) | 32 µg/mL (≈ 57.6 µM) | 32 µg/mL (≈ 57.6 µM) | NS(=O)(=O)c1ccc(N2N=C(c3ccc(F)cc3)CC2c2cn(-c3ccccc3)nc2-c2ccc(F)cc2)cc1 (stereo not drawn) | 18% | 8% | 16% | 9% | 21 mm | 10.7 mm | 19.3 mm | 10.7 mm | – | – | – | –
16 µg/mL (≈ 29.8 µM) | 16 µg/mL (≈ 29.8 µM) | 32 µg/mL (≈ 59.5 µM) | 32 µg/mL (≈ 59.5 µM) | NS(=O)(=O)c1ccc(N2N=C(c3ccccc3)CC2c2cn(-c3ccccc3)nc2-c2ccc(F)cc2)cc1 (stereo not drawn) | 18% | 14% | 22% | 23% | 23.3 mm | 11.7 mm | 17.3 mm | 17.3 mm | – | – | – | –
8 µg/mL (≈ 13.4 µM) | 8 µg/mL (≈ 13.4 µM) | 32 µg/mL (≈ 53.5 µM) | 32 µg/mL (≈ 53.5 µM) | NS(=O)(=O)c1ccc(N2N=C(c3ccccc3)CC2c2cn(-c3ccccc3)nc2-c2ccc(Br)cc2)cc1 (stereo not drawn) | 16% | 26% | 38% | 32% | 24 mm | 23.7 mm | 17.3 mm | 17.3 mm | – | – | – | –
8 µg/mL (≈ 14.9 µM) | 8 µg/mL (≈ 14.9 µM) | 32 µg/mL (≈ 59.5 µM) | 16 µg/mL (≈ 29.8 µM) | NS(=O)(=O)c1ccc(N2N=C(c3ccc(F)cc3)CC2c2cn(-c3ccccc3)nc2-c2ccccc2)cc1 (stereo not drawn) | 22% | 25% | 23% | 15% | 23.7 mm | 23.3 mm | 17.7 mm | 21.7 mm | – | – | – | –
